In ChEMBL document CHEMBL1145787, “Synthesis and structure-activity relationship of N-substituted 4-arylsulfonylpiperidine-4-hydroxamic acids as novel, orally active matrix metalloproteinase inhibitors for the treatment of osteoarthritis” (J Med Chem, 2003):
pIC50: −log10 of the molar value.

Legend:
[1] = In vivo inhibitory activity against Matrix metalloprotease enzyme by dialysis implant assay, value is relative to activity of CGS-27023 (76+/-2) at 25 mg/kg. po; format: functional
[2] = target: Matrix metalloproteinase-9 (Homo sapiens, UniProt P14780); experiment: In vitro inhibitory activity against matrix metalloprotease-9.
Matrix metalloproteinase-9, sequence (P14780 whole entry): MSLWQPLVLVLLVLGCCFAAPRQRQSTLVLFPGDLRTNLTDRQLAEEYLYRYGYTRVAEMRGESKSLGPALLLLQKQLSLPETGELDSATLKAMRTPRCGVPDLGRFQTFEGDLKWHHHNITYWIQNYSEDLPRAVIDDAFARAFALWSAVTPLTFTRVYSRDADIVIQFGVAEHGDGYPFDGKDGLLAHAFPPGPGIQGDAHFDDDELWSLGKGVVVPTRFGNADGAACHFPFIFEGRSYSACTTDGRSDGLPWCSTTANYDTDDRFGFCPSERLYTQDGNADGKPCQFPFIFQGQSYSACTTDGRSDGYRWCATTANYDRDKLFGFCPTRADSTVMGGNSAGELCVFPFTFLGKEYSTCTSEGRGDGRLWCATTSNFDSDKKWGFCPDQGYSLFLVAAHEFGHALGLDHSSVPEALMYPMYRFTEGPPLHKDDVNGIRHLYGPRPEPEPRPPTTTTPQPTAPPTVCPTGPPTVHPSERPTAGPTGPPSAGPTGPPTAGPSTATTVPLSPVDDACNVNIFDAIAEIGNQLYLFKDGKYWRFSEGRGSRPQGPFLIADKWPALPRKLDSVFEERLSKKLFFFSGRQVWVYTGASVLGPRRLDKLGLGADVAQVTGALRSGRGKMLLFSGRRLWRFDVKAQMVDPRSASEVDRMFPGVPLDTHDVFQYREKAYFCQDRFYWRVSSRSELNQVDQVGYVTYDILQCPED

[3] = target: Collagenase 3 (Homo sapiens, UniProt P45452)
[4] = In vivo inhibitory activity against Matrix metalloprotease enzyme by dialysis implant assay, value is relative to activity of CGS-27023 (58+/-2) at 25 mg/kg. po; format: functional
[5] = target: T1, Disintegrin and metalloproteinase domain-containing protein 17 (Homo sapiens, UniProt P78536); experiment: Inhibition of Tumor necrosis factor alpha converting enzyme (TACE) at 10 uM
T1 sequence (P78536 whole entry, the tested form may be a part): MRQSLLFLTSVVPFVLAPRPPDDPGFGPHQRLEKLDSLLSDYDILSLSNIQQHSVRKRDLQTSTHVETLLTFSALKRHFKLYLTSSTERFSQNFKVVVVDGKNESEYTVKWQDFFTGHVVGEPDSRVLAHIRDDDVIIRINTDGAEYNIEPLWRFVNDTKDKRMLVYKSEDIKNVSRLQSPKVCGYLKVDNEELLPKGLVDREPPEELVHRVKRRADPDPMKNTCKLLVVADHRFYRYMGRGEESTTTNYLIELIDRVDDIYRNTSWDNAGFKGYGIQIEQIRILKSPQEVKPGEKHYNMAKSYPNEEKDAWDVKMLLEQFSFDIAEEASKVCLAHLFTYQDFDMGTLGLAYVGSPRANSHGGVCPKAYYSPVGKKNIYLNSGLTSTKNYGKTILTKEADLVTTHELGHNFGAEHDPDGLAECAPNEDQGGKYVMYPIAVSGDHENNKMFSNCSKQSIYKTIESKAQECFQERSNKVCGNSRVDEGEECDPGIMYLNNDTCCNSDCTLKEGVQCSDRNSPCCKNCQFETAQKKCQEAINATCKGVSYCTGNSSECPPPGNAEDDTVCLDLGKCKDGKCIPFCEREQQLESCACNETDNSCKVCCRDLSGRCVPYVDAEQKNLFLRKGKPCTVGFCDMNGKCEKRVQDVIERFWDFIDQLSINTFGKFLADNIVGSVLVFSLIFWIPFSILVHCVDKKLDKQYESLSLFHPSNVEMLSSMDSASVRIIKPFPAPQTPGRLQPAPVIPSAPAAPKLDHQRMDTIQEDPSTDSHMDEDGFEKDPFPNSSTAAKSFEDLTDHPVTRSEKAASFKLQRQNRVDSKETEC
Method in brief: (§1)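 Dose–response curves were not generated when inhibition was below 60% at 10 μM.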

[6] = In vivo inhibitory activity against Matrix metalloprotease enzyme by dialysis implant assay, value is relative to activity of CGS-27023 (35+/-4) at 25 mg/kg. po; format: functional
[7] = target: T2, Interstitial collagenase (Homo sapiens, UniProt P03956); experiment: In vitro inhibitory activity against matrix metalloprotease-1
T2 sequence (P03956 whole entry): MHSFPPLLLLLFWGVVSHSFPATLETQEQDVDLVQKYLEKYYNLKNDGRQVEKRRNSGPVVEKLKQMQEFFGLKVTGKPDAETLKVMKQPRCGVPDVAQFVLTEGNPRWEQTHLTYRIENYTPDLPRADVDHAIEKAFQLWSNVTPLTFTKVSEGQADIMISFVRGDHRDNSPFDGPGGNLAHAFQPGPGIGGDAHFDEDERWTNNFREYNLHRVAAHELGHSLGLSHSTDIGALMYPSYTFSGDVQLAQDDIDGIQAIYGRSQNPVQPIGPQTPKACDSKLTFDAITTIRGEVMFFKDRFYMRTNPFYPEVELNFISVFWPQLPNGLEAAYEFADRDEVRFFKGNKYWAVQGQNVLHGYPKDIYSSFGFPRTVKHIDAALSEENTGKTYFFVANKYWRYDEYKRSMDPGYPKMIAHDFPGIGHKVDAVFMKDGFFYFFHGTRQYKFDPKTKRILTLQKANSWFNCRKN

[8] = target: T3, Interstitial collagenase (Homo sapiens) (UniProt P03956); experiment: Inhibition of Matrix metalloprotease-1 at 10 uM; method in brief: as §1
T3 sequence (whole entry): T2 sequence (P03956 whole entry)

[9] = target: T1, Disintegrin and metalloproteinase domain-containing protein 17; experiment: In vitro inhibitory activity against tumor necrosis factor alpha converting enzyme (TACE).
[10] = In vivo inhibitory activity against Matrix metalloprotease enzyme by dialysis implant assay, value is relative to activity of CGS-27023 (69+/-2) at 25 mg/kg. po; format: functional
[11] = In vivo inhibition of Matrix metalloprotease enzyme by Sponge-wrapped cartilage assay, value is relative to activity of CGS-27023 (27+/-2) at 25 mg/kg. po. bid; format: functional
[12] = In vivo inhibitory activity against Matrix metalloprotease enzyme by dialysis implant assay, value is relative to activity of CGS-27023 (38+/-3) at 25 mg/kg. po; format: functional
[13] = In vivo inhibitory activity against Matrix metalloprotease enzyme by dialysis implant assay, value is relative to activity of CGS-27023 (51+/-2) at 25 mg/kg. po; format: functional
[14] = In vivo inhibition of Matrix metalloprotease enzyme by Sponge-wrapped cartilage assay, value is relative to activity of CGS-27023 (39+/-3) at 25 mg/kg. po. bid; format: functional
[15] = In vivo inhibition of Matrix metalloprotease enzyme by Sponge-wrapped cartilage assay, value is relative to activity of CGS-27023 (37+/-5) at 25 mg/kg. po. bid; format: functional
[16] = In vivo inhibitory activity against Matrix metalloprotease enzyme by dialysis implant assay, value is relative to activity of CGS-27023 (65+/-4) at 25 mg/kg. po; format: functional
[17] = In vivo inhibitory activity against Matrix metalloprotease enzyme by dialysis implant assay, value is relative to activity of CGS-27023 (68+/-5) at 25 mg/kg. po; format: functional
[18] = In vivo inhibitory activity against Matrix metalloprotease enzyme by dialysis implant assay, value is relative to activity of CGS-27023 (74+/-2) at 25 mg/kg. po; format: functional
[19] = In vivo inhibition of Matrix metalloprotease enzyme by Sponge-wrapped cartilage assay, value is relative to activity of RS-130830 (43+/-3) at 25 mg/kg. po. bid; format: functional
[20] = In vivo inhibitory activity against Matrix metalloprotease enzyme by dialysis implant assay, value is relative to activity of CGS-27023 (73+/-3) at 25 mg/kg. po; format: functional
[21] = In vivo inhibition of Matrix metalloprotease enzyme by Sponge-wrapped cartilage assay, value is relative to activity of RS-130830 (39+/-2) at 10 mg/kg. po. bid; format: functional
[22] = In vivo inhibitory activity against Matrix metalloprotease enzyme by dialysis implant assay, value is relative to activity of CGS-27023 (54+/-2) at 25 mg/kg. po; format: functional
[23] = In vivo inhibition of Matrix metalloprotease enzyme by Sponge-wrapped cartilage assay, value is relative to activity of CGS-27023 (25+/-4) at 25 mg/kg. po. bid; format: functional

## COc1ccc(S(=O)(=O)C2(C(=O)NO)CCN(Cc3ccc(C)cc3)CC2)cc1
[1]
  inhibition in vivo at 25 mg/kg: 89%
[2]
  pIC50: 7.77
[3]
  pIC50: 8.70

## COc1ccc(S(=O)(=O)C2(C(=O)NO)CCN(C)CC2)cc1
[4]
  inhibition in vivo at 25 mg/kg: 36%
[5]
  inhibition: 20%

## O=C(NO)C1(S(=O)(=O)c2ccc(OCc3ccccc3)cc2)CCN(Cc2ccccc2)CC1
[6]
  inhibition in vivo at 25 mg/kg: 17%
[7]
  pIC50: 7.40
[8]
  inhibition: 48%
[2]
  pIC50: 8.52
[9]
  pIC50: 6.38

## CCCCOc1ccc(S(=O)(=O)C2(C(=O)NO)CCN(CCCOc3ccccc3)CC2)cc1
[10]
  inhibition in vivo at 25 mg/kg: 67%
[11]
  inhibition in vivo at 25 mg/kg: 17%
[2]
  pIC50: 8.30

## CCN1CCC(C(=O)NO)(S(=O)(=O)c2ccc(OC)cc2)CC1
[12]
  inhibition in vivo at 25 mg/kg: 17%
[5]
  inhibition: 25%

## CCCCOc1ccc(S(=O)(=O)C2(C(=O)NO)CCN(Cc3ccccc3)CC2)cc1
[13]
  inhibition in vivo at 25 mg/kg: 80%
[14]
  inhibition in vivo at 25 mg/kg: 53%
[2]
  pIC50: 8.40
[3]
  pIC50: 9.00

## COc1ccc(CN2CCC(C(=O)NO)(S(=O)(=O)c3ccc(OC)cc3)CC2)cc1
[10]
  inhibition in vivo at 25 mg/kg: 75%
[15]
  inhibition in vivo at 25 mg/kg: 45%
[3]
  pIC50: 8.70

## CCCCOc1ccc(S(=O)(=O)C2(C(=O)NO)CCN(Cc3cccc(OCCN4CCOCC4)c3)CC2)cc1
[16]
  inhibition in vivo at 25 mg/kg: 27%

## COc1ccc(S(=O)(=O)C2(C(=O)NO)CCN(C(C)C)CC2)cc1
[17]
  inhibition in vivo at 25 mg/kg: 49%
[5]
  inhibition: 18%

## CCCCOc1ccc(S(=O)(=O)C2(C(=O)NO)CCN(CCCC)CC2)cc1
[18]
  inhibition in vivo at 25 mg/kg: 86%
[19]
  inhibition in vivo at 25 mg/kg: 46%
[8]
  inhibition: 50%
[3]
  pIC50: 8.70

## CCCCN1CCC(C(=O)NO)(S(=O)(=O)c2ccc(Oc3ccc(Cl)cc3)cc2)CC1
[20]
  inhibition in vivo at 25 mg/kg: 93%
[21]
  inhibition in vivo at 10 mg/kg: 69%
[7]
  pIC50: 5.97
[2]
  pIC50: 9.00
[9]
  pIC50: 6.52
[3]
  pIC50: 9.00

## CCCCOc1ccc(S(=O)(=O)C2(C(=O)NO)CCN(Cc3ccc(OC)cc3)CC2)cc1
[22]
  inhibition in vivo at 25 mg/kg: 69%
[23]
  inhibition in vivo at 25 mg/kg: 17%
[2]
  pIC50: 8.52
[3]
  pIC50: 9.00
